Published values pooled from the literature.
Protocols differ between the studies behind these lines. Converted amounts (≈) assume the structure as drawn.

S=C(NN=Cc1ccc(Br)cc1)Nc1cccnc1 — IC50 (Leishmania major; parasite growth; J774.A1; 72 h, intracellular, amastigote): 627 µM
COc1ccc(Nc2cnnc3ccc(-c4ccc(N5CCN(C)CC5)cc4)cc23)cc1Cl — EC50 (Leishmania major; parasite growth; intracellular, amastigote): > 22 µM
CNC(=S)NN=Cc1ccc(OC)c(OC)c1 — IC50 (Leishmania major; parasite growth, MTT; 72 h, promastigote): 54.3 µM
C/C(=N\N=C(/C)c1c(O)c2ccccc2oc1=O)c1c(O)c2ccccc2oc1=O — MIC (Aspergillus glaucus; microbial growth, broth dilution; 48 h): 31.2 µg/mL
[H]/N=C(\N/C(=N/[H])NCCCCCCNC(=N)NC(=N)Nc1ccc(Cl)cc1)Nc1ccc(Cl)cc1 — MIC (Enterococcus faecalis; microbial growth): 4 µM
CC1(C)S[C@@H]2[C@H](NC(=O)[C@H](N)c3ccccc3)C(=O)N2[C@H]1C(=O)O — MIC (Enterococcus faecalis; microbial growth, agar dilution; ATCC29212): 64 µg/mL
CNC(=S)NN=Cc1ccc([N+](=O)[O-])cc1 — IC50 (Leishmania major; parasite growth; J774.A1; 72 h, intracellular, amastigote): 177 µM
CN[C@H](CC(C)C)C(=O)N[C@H]1C(=O)N[C@@H](CC(N)=O)C(=O)N[C@H]2C(=O)N[C@H]3C(=O)N[C@H](C(=O)N[C@H](C(=O)O)c4cc(O)cc(O)c4-c4cc3ccc4O)[C@H](O)c3ccc(c(Cl)c3)Oc3cc2cc(c3O[C@@H]2O[C@H](CO)[C@@H](O)[C@H](O)[C@H]2O[C@H]2C[C@](C)(N)[C@H](O)[C@H](C)O2)Oc2ccc(cc2Cl)[C@H]1O — MIC90 (Enterococcus faecalis; microbial growth, broth dilution; clinical isolate): 2 µg/mL (≈ 1.38 µM)
C/C(=N\C(=N)/N=C(\C)c1c(O)c2ccccc2oc1=O)c1c(O)c2ccccc2oc1=O — MIC (Aspergillus glaucus; microbial growth, broth dilution; 48 h): 125 µg/mL
C=C[C@]1(C)C[C@@H](OC(=O)CS[C@@H]2C[C@H]3CC[C@@H](C2)N3C)[C@]2(C)[C@H](C)CC[C@]3(CCC(=O)[C@H]32)[C@@H](C)[C@@H]1O — MIC (Enterococcus faecalis; microbial growth, agar dilution; ATCC29212): 128 µg/mL
COc1ccc(Nc2cnnc3ccc(-c4cnc(N5CCCN(C)CC5)nc4)cc23)cc1Cl — EC50 (Leishmania major; parasite growth; intracellular, amastigote): > 21 µM
C/C(=N\CCNCCNCC/N=C(\C)c1c(O)c2ccccc2oc1=O)c1c(O)c2ccccc2oc1=O — MIC (Aspergillus glaucus; microbial growth, broth dilution; 48 h): 125 µg/mL
CN1CCN(c2ncc(-c3ccc4c(Nc5ncccn5)cnnc4c3)cn2)CC1 — EC50 (Leishmania major; parasite growth; intracellular, amastigote): > 25 µM
COc1c(N2C[C@@H]3CCCN[C@@H]3C2)c(F)cc2c(=O)c(C(=O)O)cn(C3CC3)c12 — MIC (Enterococcus faecalis; microbial growth, agar dilution; ATCC29212): 8 µg/mL
CCCCCCCCCCCC[N+](C)(C)Cc1ccccc1 — MIC (Enterococcus faecalis; microbial growth): 63 µM
C/C(=N\CCNCC/N=C(\C)c1c(O)c2ccccc2oc1=O)c1c(O)c2ccccc2oc1=O — MIC (Aspergillus glaucus; microbial growth, broth dilution; 48 h): 31.2 µg/mL
COc1ccc(Nc2cnnc3ccc(-c4cnc(N5CCN(C)CC5)nc4)cc23)cc1Cl — EC50 (Leishmania major; parasite growth; intracellular, amastigote): > 22 µM
C/C(=N\c1nc(N)nc(/N=C(\C)c2c(O)c3ccccc3oc2=O)n1)c1c(O)c2ccccc2oc1=O — MIC (Aspergillus glaucus; microbial growth, broth dilution; 48 h): 31.2 µg/mL
OC(Cn1cncn1)(Cn1cncn1)c1ccc(F)cc1F — MIC (Aspergillus fumigatus; microbial growth, broth dilution): 4 µg/mL
CC[C@H]1OC(=O)[C@H](C)[C@@H](O[C@H]2C[C@@](C)(OC)[C@@H](O)[C@H](C)O2)[C@H](C)[C@@H](O[C@@H]2O[C@H](C)C[C@H](N(C)C)[C@H]2O)[C@](C)(O)C[C@@H](C)/C(=N\OCOCCOC)[C@H](C)[C@@H](O)[C@]1(C)O — MIC (Enterococcus faecalis; microbial growth, agar dilution; ATCC29212): 128 µg/mL
CN1CCN(c2ccc(-c3ccc4c(Nc5cnccn5)cnnc4c3)cc2)CC1 — EC50 (Leishmania major; parasite growth; intracellular, amastigote): > 25 µM
COc1ccc(C=NNC(=S)Nc2cccnc2)cc1 — IC50 (Leishmania major; parasite growth, MTT; 72 h, promastigote): 1000 µM
Cc1ccc(Nc2cnnc3ccc(-c4ccc(N5CCCN(C)CC5)cc4)cc23)cn1 — EC50 (Leishmania major; parasite growth; intracellular, amastigote): > 4.7 µM
CNC(=S)NN=Cc1ccc(OC)cc1 — IC50 (Leishmania major; parasite growth, MTT; 72 h, promastigote): 26.7 µM
Cc1ccc(Nc2cnnc3cc(-c4ccc(N5CCN(C)CC5)cc4)ccc23)cn1 — EC50 (Leishmania major; parasite growth; intracellular, amastigote): > 24 µM
Cc1c2c(nn1C)CSCc1cc(n(C)n1)CSc1cc(c3ccccc3c1)OCCCc1c(C(=O)O)n(C)c3c-2c(Cl)ccc13 — MIC50 (Enterococcus faecalis; microbial growth, broth dilution; clinical isolate): 25 µM (≈ 16.8 µg/mL)
CNC(=S)NN=Cc1ccc(C)cc1 — IC50 (Leishmania major; parasite growth, MTT; 72 h, promastigote): 938 µM
C[C@@H]1[C@H](O)[C@@H](C)/C=C/C=C/C=C/C=C/C=C/C=C/C=C/[C@H](O[C@@H]2O[C@H](C)[C@@H](O)[C@H](N)[C@@H]2O)C[C@@H]2O[C@](O)(C[C@@H](O)C[C@@H](O)[C@H](O)CC[C@@H](O)C[C@@H](O)CC(=O)O[C@H]1C)C[C@H](O)[C@H]2C(=O)O — MIC (Aspergillus fumigatus; microbial growth, broth dilution; AF293; 48 h): 0.5 µg/mL
CNC(=S)NN=Cc1ccc(Br)cc1 — IC50 (Leishmania major; parasite growth; J774.A1; 72 h, intracellular, amastigote): 31.8 µM
CC(=O)NC[C@H]1CN(c2ccc(N3CCOCC3)c(F)c2)C(=O)O1 — MIC (Enterococcus faecalis; microbial growth, agar dilution; ATCC29212): 2 µg/mL
CN1CCN(c2ncc(-c3ccc4nncc(Nc5cnccn5)c4c3)cn2)CC1 — EC50 (Leishmania major; parasite growth; intracellular, amastigote): > 5 µM
COc1ccc(C=NNC(=S)Nc2cccnc2)cc1OC — IC50 (Leishmania major; parasite growth; J774.A1; 72 h, intracellular, amastigote): 886 µM
